From ChEMBL document CHEMBL4049440, “First Dual Inhibitors of Steroid Sulfatase (STS) and 17β-Hydroxysteroid Dehydrogenase Type 1 (17β-HSD1): Designed Multiple Ligands as Novel Potential Therapeutics for Estrogen-Dependent Diseases” (J Med Chem, 2017)

Tests used:
[1] = molecular target: T1, 17-beta-hydroxysteroid dehydrogenase type 1 (Homo sapiens, UniProt P14061); test: Inhibition of human placental cytosolic 17beta-HSD1 using [3H]-E1/E1 substrate and NADH after 10 mins by HPLC based radio-detection method
T1 sequence (P14061 whole entry): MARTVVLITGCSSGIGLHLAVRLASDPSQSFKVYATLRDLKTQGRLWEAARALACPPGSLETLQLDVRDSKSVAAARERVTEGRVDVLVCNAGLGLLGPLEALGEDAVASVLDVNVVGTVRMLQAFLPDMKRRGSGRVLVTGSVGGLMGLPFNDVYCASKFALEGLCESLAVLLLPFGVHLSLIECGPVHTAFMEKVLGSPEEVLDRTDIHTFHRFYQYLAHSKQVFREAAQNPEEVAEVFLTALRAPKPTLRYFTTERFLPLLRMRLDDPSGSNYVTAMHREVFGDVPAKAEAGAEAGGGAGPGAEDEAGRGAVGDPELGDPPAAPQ
Method in brief: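 Cell-free assay with the cytosolic fraction of human placenta as the 17β-HSD1 source and radiolabeled E1 as substrate, with test compound present.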

[2] = Selectivity factor, ratio of IC50 for human placental microsomal 17beta-HSD2 cells to IC50 for human placental cytosolic 17beta-HSD1
[3] = molecular target: T1, 17-beta-hydroxysteroid dehydrogenase type 1; test: Inhibition of 17beta-HSD1 in human T47D cells preincubated for 1 hr followed by addition of [3H]-E1/E1 as substrate measured after 30 mins by HPLC based radio-detection method; type: cell-based
Steryl-sulfatase [4] = molecular target: T2, Steryl-sulfatase (Homo sapiens, UniProt P08842); test: Irreversible inhibition of STS in human T47D cells preincubated for 2 hrs followed by compound washout and addition of [3H]-E1S/E1S as substrate measured after 24 hrs by HPLC based radio-detection method; type: cell-based
T2 sequence (P08842 whole entry): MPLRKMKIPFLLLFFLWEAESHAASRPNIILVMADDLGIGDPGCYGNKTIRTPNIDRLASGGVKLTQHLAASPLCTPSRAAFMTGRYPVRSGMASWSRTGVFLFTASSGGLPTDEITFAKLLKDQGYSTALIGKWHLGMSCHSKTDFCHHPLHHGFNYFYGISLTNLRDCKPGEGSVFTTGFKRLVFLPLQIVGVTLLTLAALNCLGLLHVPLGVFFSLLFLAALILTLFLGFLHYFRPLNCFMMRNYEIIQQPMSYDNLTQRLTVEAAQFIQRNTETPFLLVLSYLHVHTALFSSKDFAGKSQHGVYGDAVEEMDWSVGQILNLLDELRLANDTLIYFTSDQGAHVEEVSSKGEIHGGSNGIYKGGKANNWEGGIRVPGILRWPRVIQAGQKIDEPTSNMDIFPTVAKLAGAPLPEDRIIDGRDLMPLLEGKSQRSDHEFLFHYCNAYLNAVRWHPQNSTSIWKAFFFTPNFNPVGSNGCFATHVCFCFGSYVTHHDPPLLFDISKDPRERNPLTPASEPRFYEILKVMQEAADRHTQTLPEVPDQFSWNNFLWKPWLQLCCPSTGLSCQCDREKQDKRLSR

T47D = test: Antiproliferative activity against E1S/E1-stimulated human T47D cells assessed as reduction in cell viability measured after 7 days after MTT assay; type: functional, cell-based
[5] = molecular target: T3, 17-beta-hydroxysteroid dehydrogenase type 2 (Homo sapiens, UniProt P37059); test: Inhibition of human placental microsomal 17beta-HSD2 using [3H]-E2/E2 substrate and NAD+ after 20 mins by HPLC based radio-detection method
T3 sequence (P37059 whole entry): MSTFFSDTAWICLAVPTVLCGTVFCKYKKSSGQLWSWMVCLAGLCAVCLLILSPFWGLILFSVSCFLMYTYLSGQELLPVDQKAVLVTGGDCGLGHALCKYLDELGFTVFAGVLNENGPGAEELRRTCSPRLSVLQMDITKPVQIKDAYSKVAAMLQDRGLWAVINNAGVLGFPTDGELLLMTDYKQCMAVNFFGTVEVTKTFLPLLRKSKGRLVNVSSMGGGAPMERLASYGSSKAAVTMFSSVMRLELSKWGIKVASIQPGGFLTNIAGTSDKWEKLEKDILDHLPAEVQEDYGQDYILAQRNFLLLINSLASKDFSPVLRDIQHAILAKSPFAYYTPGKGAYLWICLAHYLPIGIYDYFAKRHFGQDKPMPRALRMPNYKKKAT

Steryl-sulfatase [6] = molecular target: T2, Steryl-sulfatase; test: Inhibition of human placental microsomal STS assessed as formation of E1 preincubated for 30 mins followed by addition of E1S as substrate measured after 20 mins by ELISA
Method in brief: (§1)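 Human placental STS incubated with estrone sulfate (E1S) as substrate in the presence of inhibitor; estrone (E1) formed was quantified by ELISA.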

[7] = Stability of the compound in Tris-HCl buffer at pH 7.2 after 30 mins; type: physicochemical; conditions: pH 7.2, 0.5 h
Method in brief: (§2)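 Compound incubated in 20 mM Tris-HCl buffer, pH 7.2, at 37 °C for 30 min. Remaining parent compound was measured, with sulfamate cleavage to the phenolic OH product monitored.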

Steryl-sulfatase [8] = molecular target: T2, Steryl-sulfatase; test: Inhibition of STS in human T47D cells preincubated for 1 hr followed by addition of [3H]-E1S/E1S as substrate measured after 24 hrs by HPLC based radio-detection method; type: cell-based
[9] = molecular target: T4, Steryl-sulfatase (Homo sapiens) (UniProt P08842); test: Inhibition of human placental microsomal STS assessed as formation of E1 at 1 uM preincubated for 30 mins followed by addition of E1S as substrate measured after 20 mins by ELISA; method in brief: as §1
T4 sequence (whole entry): T2 sequence (P08842 whole entry)

[10] = Drug degradation in Tris-HCl buffer assessed as formation of metabolite containing phenolic OH-group by measuring remaining parent compound levels at pH 7.2 after 30 mins; method in brief: as §2

SMILES	IC50 [1]	Ratio IC50 [2]	IC50 [3]	IC50 (Steryl-sulfatase [4])	Activity (T47D)	IC50 [5]	IC50 (Steryl-sulfatase [6])	Stability [7]	IC50 (Steryl-sulfatase [8])	inhibition [9]	Stability [10]
NS(=O)(=O)Oc1ccc(-c2ccc(C(=O)c3c(F)ccc(O)c3F)s2)cc1F	2.5 nM	5.5	20 nM	5.7 nM	Dose-dependent effect	13.7 nM	81.8 nM	Stable	5.1 nM		
NS(=O)(=O)Oc1ccc(-c2ccc(C(=O)c3c(F)ccc(O)c3F)s2)cc1	3.4 nM	8.2				28 nM		Stable		< 10%	
NS(=O)(=O)Oc1ccc(-c2ccc(C(=O)c3c(F)ccc(O)c3F)s2)c(F)c1	12.2 nM	1.8	42.1 nM	3.1 nM	Dose-dependent effect	22.2 nM	19.5 nM	Stable	2.1 nM		
NS(=O)(=O)Oc1cccc(-c2ccc(C(=O)c3c(F)ccc(O)c3F)s2)c1	2.2 nM	14.2				31.3 nM		Stable		< 10%	
NS(=O)(=O)Oc1ccc(-c2ccc(C(=O)c3c(F)ccc(O)c3F)s2)c(Cl)c1	10.2 nM	1.9	60.9 nM	3.9 nM	Dose-dependent effect	19.1 nM	19.4 nM	Stable	3.4 nM		
NS(=O)(=O)Oc1ccccc1-c1ccc(C(=O)c2c(F)ccc(O)c2F)s1	22.5 nM	0.2				4.1 nM		Stable		< 10%	
NS(=O)(=O)Oc1ccc(-c2ccc(C(=O)c3c(F)ccc(O)c3F)s2)c(F)c1Cl	1.4 nM	13.2				18.4 nM	244 nM				22%
